Sampled rows, rich in hits. Any-hit rate of the full collection: about 2.5%.
SIAE inh – inhibitors of human sialic acid acetylesterase SIAE. Q9HAT2. SIAE FP-Rh probe binding, fluorescence polarization. inhibition, % at 9.66 µM. 0.69% of 370,000 active. AID 1053197;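 active means inhibition above a cutoff: mean of compounds within the control limits plus 3 SD of those, cut at about 17% in these data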;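 further: 0% = plate median of compound wells and 100% = probe without SIAE protein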
HTRA1 inh – HTRA1 (human) protease inhibition; 0.5% of 340,000 active; inhibition, % at 5.96 µM; Q92743; recombinant HTRA1, FP-rhodamine activity-based probe, fluorescence polarization; AID 504803; in the data active means inhibition above about 36%;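 further: 0% = enzyme with DMSO and 100% = wells lacking enzyme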
TCR-CD3 inh – human TCR-CD3 binding inhibition | TAMRA-labeled TCR probe fluorescence, biochemical | inhibition, % at 9.4 µM | 0.37% of 360,000 active | AID 651800; in the data active means inhibition above about 19%;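 further: recombinant mutant TCR 2C K166C tagged with TAMRA read by polarization; 0% = receptor in buffer alone and 100% = receptor with positive control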
PRMT1 FP inh – PRMT1 (human) inhibition, primary screen; Q99873; recombinant PRMT1, activity-based probe fluorescence polarization; inhibition, % at 2.79 µM; 1.3% of 370,000 active;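 active means inhibition above about 21% made by adding two undisclosed values, limit read from the data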
Target sequence (Q99873 whole entry, looked up): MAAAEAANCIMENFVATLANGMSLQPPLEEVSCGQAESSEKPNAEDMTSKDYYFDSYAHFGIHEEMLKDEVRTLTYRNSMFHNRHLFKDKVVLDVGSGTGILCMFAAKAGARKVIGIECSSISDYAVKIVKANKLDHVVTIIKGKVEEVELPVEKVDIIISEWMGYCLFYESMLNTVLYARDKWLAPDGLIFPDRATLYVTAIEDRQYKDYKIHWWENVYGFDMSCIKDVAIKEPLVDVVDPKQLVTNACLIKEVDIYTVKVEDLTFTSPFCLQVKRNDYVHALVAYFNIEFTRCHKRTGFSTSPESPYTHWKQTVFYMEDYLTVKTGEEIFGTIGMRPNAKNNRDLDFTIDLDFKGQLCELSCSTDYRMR
mABHD4 FP – inhibits mouse alpha/beta hydrolase domain 4; AID 720543; 0.54% of 370,000 active; purified mABHD4, FP-Rh probe fluorescence polarization; inhibition, % at 8.92 µM;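 active means inhibition exceeding the mean over every tested compound plus 3 SD, cut at about 30% in these data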;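 further: 0% = plate median of compound wells and 100% = S159A mutant with DMSO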
Target sequence (Q8VD66 whole entry, looked up, the tested form may be a part): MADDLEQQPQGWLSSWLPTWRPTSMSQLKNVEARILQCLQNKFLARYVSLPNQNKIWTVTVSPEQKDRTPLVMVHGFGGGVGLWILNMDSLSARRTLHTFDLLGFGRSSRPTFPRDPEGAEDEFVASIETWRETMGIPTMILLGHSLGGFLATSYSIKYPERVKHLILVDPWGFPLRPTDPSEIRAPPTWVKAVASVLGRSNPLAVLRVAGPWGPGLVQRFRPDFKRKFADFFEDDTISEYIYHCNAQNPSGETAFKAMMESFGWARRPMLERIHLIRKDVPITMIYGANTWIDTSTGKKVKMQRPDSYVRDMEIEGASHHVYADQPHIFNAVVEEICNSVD
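System: mouse ABHD4 enzyme, wild type / Medium: HEPES pH 7.0, NaCl, Pluronic buffer / Reagent: FP-Rh activity-based fluorescent probe / Control set: S159A mutant high control, sample median low control / Detection: fluorescence polarization with parallel and perpendicular emission, 525/598 nm / Schedule: 45 min + 60 min at 25 °C / Compound dosing: 8.92 µM, single dose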
HTRA1 inh conf – HTRA1 (human) inhibition, confirmation | shares compounds with HTRA1 inh | inhibition, % at 5.96 µM | 66% of 1,600 active | AID 540248 | recombinant HTRA1, FP-rhodamine activity-based probe, fluorescence polarization;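 active means mean inhibition over three repeats above a set limit taken from the earlier primary screen, cut at about 37% in these data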;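 further: 0% = HTRA1 with DMSO and 100% = wells lacking HTRA1; inhibitors block probe binding so polarization drops and inhibition rises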
* hit, by the source's call; . = not tested or not shown.

SMILES | SIAE inh | HTRA1 inh | TCR-CD3 inh | PRMT1 FP inh | mABHD4 FP | HTRA1 inh conf
O=C(N/N=C/c1sc(N2CCOCC2)nc1-c1ccccc1)c1cccc(S(=O)(=O)N2CCCC2)c1 | 13.7 | 45.7* | 4.1 | -3.9 | 0.7 | 63.4*
Cc1ccc(/C=C/C(=O)c2ccccc(=O)c2O)c(C)c1 | 14.3 | 53.1* | 4.9 | 16.9 | 27.8 | 45.0*
Cc1ccc(-c2cc(-c3ccccc3)[nH]c(=S)c2C#N)cc1 | 3.2 | -14.9 | 2.8 | 20.0 | 6.3 | .
CCCCN(Cc1nc2ccccc2c(=O)[nH]1)C(=O)c1nn(C)c(=O)c2ccccc12 | -2.2 | 85.3* | -0.1 | 4.9 | -0.1 | 0.3
Nc1sc2c(c1C(=O)NC1CC1)CCCC2 | 7.5 | 46.9* | 7.6 | 16.0 | 13.0 | 7.6
O=C(CCN1C(=O)/C(=C\c2ccccc2)SC1=S)NNC(=O)c1cccnc1 | -1.6 | 5.9 | 2.1 | -4.0 | -10.2 | .
Cc1ccc(S(=O)(=O)/N=C2\C=C(Nc3ccc(O)cc3)C(=O)c3ccccc32)cc1 | . | 87.8* | . | . | . | 77.5*
COc1ccccc1N1CCN(S(=O)(=O)c2ccc3nc(-c4ccccc4)[nH]c3c2)CC1 | -76.7 | -65.6 | -3.9 | 1.4 | -74.0 | .
COC(=O)C1=C(C(=O)OC)SC(=C2C(=S)C(C)(C)N(C(=O)C3CC3)c3ccccc32)S1 | 16.2 | 45.0* | 0.6 | -4.1 | 5.1 | 52.2*
O=C(OCC#CCSc1nnc(-c2cccc3ccccc23)o1)c1cc(F)c(F)c(F)c1 | 5.4 | . | . | -2.2 | 5.8 | .
COC(=O)c1ccc(CSc2nc3ccc(S(=O)(=O)N4CCOCC4)cc3[nH]2)cc1 | -7.3 | -9.4 | 9.7 | -5.5 | -5.8 | .
O=c1cc(C(F)(F)F)nc(SC/C=C/c2ccccc2)[nH]1 | . | -38.6 | . | . | . | .
COC(=O)[C@@H](Cc1ccccc1)NC(=O)[C@H]1O[C@@H](n2cnc3c(N)ncnc32)[C@H](O)[C@@H]1O | 10.1 | . | -3.3 | 4.1 | -0.8 | .
CCOC(=O)COn1c(=O)c(-c2cccs2)[n+]([O-])c2ccccc21 | -0.5 | 42.0* | -6.5 | 7.5 | 7.8 | 10.0
COc1cnc(-c2ccccn2)nc1Oc1ccc(Cl)c2ccccc12 | 0.6 | 53.4* | 3.9 | -5.5 | -1.4 | 54.1*
c1ccc(CNc2ccc(N3CCOCC3)cc2)cc1 | 14.4 | 52.1* | 1.3 | 8.2 | 26.3 | 16.8
Oc1ccc(N=Nc2c(O)ccc3ccccc23)cc1 | 12.7 | 62.7* | -9.5 | 4.3 | 19.3 | 42.9*
Cc1cc(-c2ccco2)n(CC(=O)NCc2ccccc2)n1 | 6.7 | 1.7 | 0.5 | 6.4 | 5.2 | .
CC(C)C(=O)NC(c1ccccc1)c1cc([N+](=O)[O-])c2cccnc2c1O (stereo not given) | 5.0 | 39.1* | -4.6 | -1.5 | 15.2 | 46.2*
CC(C)N(CCn1c(SCC(=O)N2CC(=O)Nc3ccccc32)nc2ccccc2c1=O)C(C)C | -6.9 | -11.8 | 1.6 | 0.1 | 5.7 | .
COC(=O)c1cccc(N2C(=O)C[C@](Sc3ccc(OC)cc3)(C(=O)N3CCOCC3)[C@H]2c2ccc(OC)cc2)c1 | 3.0 | . | . | 0.4 | -16.3 | .
Oc1cccc2ccc(/C=C/c3ccccc3Cl)nc12 | -1.4 | 46.2* | -0.5 | -2.2 | 1.4 | 57.3*
NC(=Nc1nc(-c2ccccn2)cc2ccccc12)c1ccccn1 | -1.2 | 68.7* | -2.9 | -0.5 | 6.8 | 78.0*
O=C(N/N=C/c1ccc([N+](=O)[O-])o1)c1sc2ccccc2c1Cl | -0.8 | 52.1* | 6.6 | 15.3 | 27.3 | 55.3*
COCC(=O)Nc1ccc(Nc2ccccc2)cc1 | 7.5 | 46.8* | 0.9 | 0.2 | 0.2 | 40.3*
SMILES | SIAE inh | HTRA1 inh | TCR-CD3 inh | PRMT1 FP inh | mABHD4 FP | HTRA1 inh conf
CCOC(=O)C1=CCN(S(=O)(=O)c2ccccc2F)C1c1ccc(Br)cc1 (stereo not given) | 3.1 | . | 4.1 | -1.6 | -12.9 | .
CC(=O)OCCC(NS(=O)(=O)OCC(Cl)(Cl)Cl)c1ccccc1 (stereo not given) | -3.8 | -4.3 | -3.6 | -1.1 | 10.8 | .
Nc1ccc(Nc2ccccc2N)cc1 | 8.8 | 63.9* | 1.3 | 0.3 | 24.0 | 82.6*
COc1ccccc1NC(=O)C1=C(C)Nc2nc(-c3cccnc3)nn2C1c1ccccn1 (stereo not given) | -3.8 | 2.6 | -1.9 | -4.8 | -4.3 | .
COCCN1C(=O)[C@H]2C[C@@]13O[C@H](c1ccc(C(F)(F)F)cc1)N=C3C[C@H](c1ccccc1)[C@H]2C | -3.2 | . | 0.9 | -1.0 | 1.2 | .
COC1=CC(=O)C(O)=C(CCCCCCC/C=C/CCCCCCCC2=C(O)C(=O)C=C(OC)C2=O)C1=O | . | 64.4* | . | . | . | 93.5*
CCOC(=O)c1ccc(NC(=O)CSc2nnc(-c3cccc(C)c3)n2C)cc1 | -0.9 | . | . | 0.1 | 4.5 | .
Nc1c(S(=O)(=O)O)cc(NC(=O)c2ccccc2)c2c1C(=O)c1ccccc1C2=O | . | 54.5* | . | . | . | 71.8*
CCC(C)(C(=O)NC1CCCC1)N(C(=O)CNC(=O)c1ccccc1)c1c(C)n(C)n(-c2ccccc2)c1=O (stereo not given) | 0.5 | -3.1 | 0.4 | -4.0 | -2.5 | .
COc1ccc(C2CCC3(CCC(=O)N3CCO)CC2)cc1 (stereo not given) | 6.4 | . | . | -3.0 | -1.0 | .
Clc1cccc(C2Nc3cccc4cccc(c34)N2)c1Cl | 14.9 | 58.1* | -1.4 | 16.5 | 28.7 | 19.8
O=C(Cn1nnc2ccccc21)OCC(=O)c1ccc(Cl)c(Cl)c1 | -2.9 | 2.0 | -2.7 | 8.2 | 4.5 | .
Cc1cc2cc(CNC(=S)Nc3ccc(OC(F)(F)F)cc3)ccc2n1C | 0.6 | 40.9* | 5.8 | 11.7 | 14.9 | 11.1
O=C(Nc1ccc(Nc2ccccc2)cc1)c1ccc(Cl)cc1 | 11.2 | 11.2 | -0.9 | -2.4 | 7.2 | .
COc1cccc(C(=O)N[C@H](C(=O)N2CCC[C@H]2C(=O)NCc2ccccc2)c2ccccc2)c1 | 5.5 | . | -4.5 | 0.0 | 1.7 | .
CCN(CC)c1ccc(/C=C2\C(=O)N(c3nnc(C)c(=O)[nH]3)N=C2C)cc1 | -12.7 | 62.0* | 15.5 | 3.0 | 4.6 | 79.2*
c1ccc(-c2ccc(C3=Nn4c(nnc4-c4ccncc4)SC3)cc2)cc1 | -17.3 | . | . | 1.5 | -26.3 | .
O=S(=O)(c1cccnc1)N1CCn2cccc2C1c1ccccc1F (stereo not given) | 4.6 | 77.2* | 4.3 | 4.4 | 2.8 | 28.9
CC(C)(C)c1ccc(OCc2ccc(C(=O)N/N=C/c3ccc(O)c(O)c3)cc2)cc1 | 13.5 | 45.3* | 2.5 | -3.4 | 24.9 | 81.5*
CCOC(=O)c1c(C)[nH]c(NC(=O)N2CCOCC2)c1C | 1.4 | -4.8 | 0.4 | 1.5 | 1.1 | .
O=C(NCc1cccs1)C1CCCN1C(=O)Nc1ccc(F)cc1 (stereo not given) | -2.0 | 1.3 | 0.2 | 0.1 | 6.7 | .
CCCCC(=O)N(Cc1ccc2c(c1)OCO2)Cc1nc2ccccc2c(=O)[nH]1 | 5.3 | -2.2 | 5.5 | -0.4 | -6.2 | .
COc1ccc(S(=O)(=O)N(C)CC(=O)N2CCCC2)cc1OC | -3.2 | -1.4 | 3.2 | -1.1 | 3.3 | .
CC(C)(C)c1cc(C(=O)N/N=C/c2ccccc2O)n(-c2ccccc2)n1 | -4.5 | 36.9* | -0.9 | 5.0 | -0.8 | 51.4*
Cc1cc2nc(C(C)(C)C)c(Cc3ccccc3C(F)(F)F)n2c(C)c1Br | -1.3 | . | -1.9 | -1.9 | 5.7 | .

High-throughput results from PubChem BioAssay.
